# Active and inactive are the calls of the source. The rule behind the calls is not given here.
# Tests used:
# [1] = target: T1, Toll-like receptor 7 (Homo sapiens) (UniProt Q9NYK1); experiment: Activation of human TLR7 expressed in HEK293XL assessed as fold induction of NF-kappaB activity at 50 ug/ml after 18 hrs by reporter gene assay relative to control
# T1 sequence (whole entry): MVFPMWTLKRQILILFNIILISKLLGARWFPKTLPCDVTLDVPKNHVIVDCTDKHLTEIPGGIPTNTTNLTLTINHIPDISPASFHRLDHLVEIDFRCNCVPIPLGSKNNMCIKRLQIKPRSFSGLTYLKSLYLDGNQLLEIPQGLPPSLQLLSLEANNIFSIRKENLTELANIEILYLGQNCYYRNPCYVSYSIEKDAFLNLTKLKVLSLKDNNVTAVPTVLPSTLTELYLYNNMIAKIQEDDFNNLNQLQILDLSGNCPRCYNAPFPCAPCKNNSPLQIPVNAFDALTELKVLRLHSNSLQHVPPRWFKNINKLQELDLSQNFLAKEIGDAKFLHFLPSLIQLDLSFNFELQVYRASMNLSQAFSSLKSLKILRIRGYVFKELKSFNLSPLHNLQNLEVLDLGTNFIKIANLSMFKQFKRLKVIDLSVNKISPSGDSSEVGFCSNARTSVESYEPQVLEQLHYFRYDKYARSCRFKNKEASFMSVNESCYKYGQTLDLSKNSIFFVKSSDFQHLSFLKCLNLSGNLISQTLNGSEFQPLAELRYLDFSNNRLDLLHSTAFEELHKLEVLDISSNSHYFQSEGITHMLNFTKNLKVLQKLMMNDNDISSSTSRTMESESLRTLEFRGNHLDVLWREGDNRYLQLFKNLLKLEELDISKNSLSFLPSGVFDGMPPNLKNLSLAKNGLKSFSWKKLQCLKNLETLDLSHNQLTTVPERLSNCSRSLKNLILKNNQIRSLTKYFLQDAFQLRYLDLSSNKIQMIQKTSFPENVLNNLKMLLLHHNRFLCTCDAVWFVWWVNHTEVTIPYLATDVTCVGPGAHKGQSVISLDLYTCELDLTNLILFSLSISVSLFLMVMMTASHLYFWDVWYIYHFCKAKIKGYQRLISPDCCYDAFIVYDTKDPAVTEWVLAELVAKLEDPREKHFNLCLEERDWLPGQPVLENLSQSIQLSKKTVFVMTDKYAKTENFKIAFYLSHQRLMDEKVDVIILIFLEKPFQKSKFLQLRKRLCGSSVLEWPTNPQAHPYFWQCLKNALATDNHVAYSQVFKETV
# How it was run: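 HEK293 cells stably expressing human TLR7 or TLR8, transiently transfected with SEAP reporter plasmid; medium replaced, SIMRA compounds added, 18 h incubation. Supernatant SEAP measured by QuantiBlue; expressed as fold increase in NF-κB activity over PBS control. Tabulated data at 50 μg/mL, representative of three independent experiments.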
# [2] = target: T2, Toll-like receptor 9 (Mus musculus) (UniProt Q9EQU3); experiment: Activation of mouse TLR9 expressed in HEK293 assessed as induction of NF-kappaB activity reporter gene assay; format: cell-based
# T2 sequence (whole entry): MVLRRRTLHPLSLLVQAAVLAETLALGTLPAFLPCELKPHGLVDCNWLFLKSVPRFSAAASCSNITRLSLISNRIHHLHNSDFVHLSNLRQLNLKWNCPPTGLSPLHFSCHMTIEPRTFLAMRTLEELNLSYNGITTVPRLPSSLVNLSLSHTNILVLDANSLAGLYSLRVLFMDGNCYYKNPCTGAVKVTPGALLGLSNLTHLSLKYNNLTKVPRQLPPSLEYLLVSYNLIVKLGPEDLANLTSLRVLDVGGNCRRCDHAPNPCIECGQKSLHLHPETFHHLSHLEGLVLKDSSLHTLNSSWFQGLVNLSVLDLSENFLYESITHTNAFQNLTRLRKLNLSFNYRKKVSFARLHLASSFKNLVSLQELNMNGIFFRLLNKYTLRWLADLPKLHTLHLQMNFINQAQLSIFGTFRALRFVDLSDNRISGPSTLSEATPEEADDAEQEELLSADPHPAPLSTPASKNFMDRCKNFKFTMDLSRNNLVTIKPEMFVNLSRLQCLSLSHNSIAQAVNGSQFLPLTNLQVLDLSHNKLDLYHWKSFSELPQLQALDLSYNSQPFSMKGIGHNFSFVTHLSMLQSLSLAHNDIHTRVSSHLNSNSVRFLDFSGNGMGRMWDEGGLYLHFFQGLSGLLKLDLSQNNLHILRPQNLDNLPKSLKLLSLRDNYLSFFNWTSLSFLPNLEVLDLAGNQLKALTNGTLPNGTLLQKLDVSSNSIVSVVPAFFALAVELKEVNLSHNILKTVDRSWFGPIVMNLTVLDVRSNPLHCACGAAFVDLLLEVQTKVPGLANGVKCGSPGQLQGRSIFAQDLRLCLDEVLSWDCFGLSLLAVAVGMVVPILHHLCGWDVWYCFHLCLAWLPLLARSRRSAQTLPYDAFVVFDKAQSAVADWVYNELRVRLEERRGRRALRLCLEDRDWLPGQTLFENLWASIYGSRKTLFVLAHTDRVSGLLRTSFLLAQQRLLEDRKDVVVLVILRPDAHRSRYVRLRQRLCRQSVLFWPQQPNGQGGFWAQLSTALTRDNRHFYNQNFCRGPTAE
fold change (FC) [1],Activity [2],Compound
18.4,inactive,Nc1ccn([C@@H]2O[C@H](COP(=O)(S)O[C@H]3[C@@H](O)[C@H](n4cnc5c(N)ncnc54)O[C@@H]3COP(=O)(S)O[C@H]3[C@@H](O)[C@H](n4ccc5c(=O)[nH]c(N)nc54)O[C@@H]3COP(=O)(S)O[C@H]3[C@@H](O)[C@H](n4ccc(=O)[nH]c4=O)O[C@@H]3CO)[C@@H](OP(=O)(S)OC[C@H]3O[C@@H](n4ccc5c(=O)[nH]c(N)nc54)[C@H](O)[C@@H]3OP(=O)(S)OC[C@H]3O[C@@H](n4cnc5c(N)ncnc54)[C@H](O)[C@@H]3OC[C@H]3O[C@@H](n4ccc(=O)[nH]c4=O)[C@H](O)[C@@H]3OP(=O)(S)ON[C@H]3O[C@@H](n4ccc5c(=O)[nH]c(N)nc54)[C@H](O)[C@@H]3OP(=O)(S)OC[C@H]3O[C@@H](n4cnc5c(N)ncnc54)[C@H](O)[C@@H]3OP(=O)(S)OC[C@H]3O[C@@H](n4ccc(=O)[nH]c4=O)[C@H](O)[C@@H]3OP(=O)(S)OC[C@H]3O[C@@H](n4ccc(=O)[nH]c4=O)[C@H](O)[C@@H]3OP(=O)(S)OCC(O)COP(=O)(S)O[C@H]3[C@@H](O)[C@H](n4ccc(=O)[nH]c4=O)O[C@@H]3COP(=O)(S)O[C@H]3[C@@H](O)[C@H](n4ccc(=O)[nH]c4=O)O[C@@H]3COP(=O)(S)O[C@H]3[C@@H](O)[C@H](n4cnc5c(N)ncnc54)O[C@@H]3COP(=O)(S)O[C@H]3[C@@H](O)[C@H](n4ccc5c(=O)[nH]c(N)nc54)O[C@@H]3NOP(=O)(S)O[C@H]3[C@@H](O)[C@H](n4ccc(=O)[nH]c4=O)O[C@@H]3CO[C@H]3[C@@H](O)[C@H](n4cnc5c(N)ncnc54)O[C@@H]3COP(=O)(S)O[C@H]3[C@@H](O)[C@H](n4ccc5c(=O)[nH]c(N)nc54)O[C@@H]3COP(=O)(S)O[C@H]3[C@@H](O)[C@H](n4ccc(N)nc4=O)O[C@@H]3COP(=O)(S)O[C@H]3[C@@H](O)[C@H](n4cnc5c(N)ncnc54)O[C@@H]3COP(=O)(S)O[C@H]3[C@@H](O)[C@H](n4ccc5c(=O)[nH]c(N)nc54)O[C@@H]3COP(=O)(S)O[C@H]3[C@@H](O)[C@H](n4ccc(=O)[nH]c4=O)O[C@@H]3CO)[C@H]2O)c(=O)n1 (stereo partly specified)
6.5,inactive,Nc1ccn([C@@H]2O[C@H](COP(=O)(S)O[C@H]3[C@@H](O)[C@H](n4cnc5c(N)ncnc54)O[C@@H]3COP(=O)(S)O[C@H]3[C@@H](O)[C@H](n4cnc5c(N)ncnc54)O[C@@H]3CO)[C@@H](OP(=O)(S)OC[C@H]3O[C@@H](n4ccc(=O)[nH]c4=O)[C@H](O)[C@@H]3OP(=O)(S)OC[C@H]3O[C@@H](n4ccc5c(=O)[nH]c(N)nc54)[C@H](O)[C@@H]3OP(=O)(S)OC[C@H]3O[C@@H](n4ccc(N)nc4=O)[C@H](O)[C@@H]3OP(=O)(S)OC[C@H]3O[C@@H](n4ccc5c(=O)[nH]c(N)nc54)[C@H](O)[C@@H]3OP(=O)(S)OC[C@H]3O[C@@H](n4cnc5c(N)ncnc54)[C@H](O)[C@@H]3OP(=O)(S)OC[C@H]3O[C@@H](n4ccc(N)nc4=O)[C@H](O)[C@@H]3OP(=O)(S)OC[C@H]3O[C@@H](n4ccc(=O)[nH]c4=O)[C@H](O)[C@@H]3OP(=O)(S)OC[C@H]3O[C@@H](n4ccc(=O)[nH]c4=O)[C@H](O)[C@@H]3OP(=O)(S)OCC(O)COP(=O)(S)O[C@H]3[C@@H](O)[C@H](n4ccc(=O)[nH]c4=O)O[C@@H]3COP(=O)(S)O[C@H]3[C@@H](O)[C@H](n4ccc(=O)[nH]c4=O)O[C@@H]3COP(=O)(S)O[C@H]3[C@@H](O)[C@H](n4ccc(N)nc4=O)O[C@@H]3COP(=O)(S)O[C@H]3[C@@H](O)[C@H](n4cnc5c(N)ncnc54)O[C@@H]3COP(=O)(S)O[C@H]3[C@@H](O)[C@H](n4ccc5c(=O)[nH]c(N)nc54)O[C@@H]3COP(=O)(S)O[C@H]3[C@@H](O)[C@H](n4ccc(N)nc4=O)O[C@@H]3COP(=O)(S)O[C@H]3[C@@H](O)[C@H](n4ccc5c(=O)[nH]c(N)nc54)O[C@@H]3COP(=O)(S)O[C@H]3[C@@H](O)[C@H](n4ccc(=O)[nH]c4=O)O[C@@H]3COP(=O)(S)O[C@H]3[C@@H](O)[C@H](n4ccc(N)nc4=O)O[C@@H]3COP(=O)(S)O[C@H]3[C@@H](O)[C@H](n4cnc5c(N)ncnc54)O[C@@H]3COP(=O)(S)O[C@H]3[C@@H](O)[C@H](n4cnc5c(N)ncnc54)O[C@@H]3CO)[C@H]2O)c(=O)n1 (stereo partly specified)
22.9,inactive,Nc1ccn([C@@H]2O[C@H](COP(=O)(S)O[C@H]3[C@@H](O)[C@H](n4cnc5c(N)ncnc54)O[C@@H]3COP(=O)(S)O[C@H]3[C@@H](O)[C@H](n4ccc5c(=O)[nH]c(N)nc54)O[C@@H]3COP(=O)(S)O[C@H]3[C@@H](O)[C@H](n4ccc(=O)[nH]c4=O)O[C@@H]3COP(=O)(S)O[C@H]3[C@@H](O)[C@H](n4ccc(=O)[nH]c4=O)O[C@@H]3COP(=O)(S)O[C@H]3[C@@H](O)[C@H](n4cnc5c(N)ncnc54)O[C@@H]3COP(=O)(S)O[C@H]3[C@@H](O)[C@H](n4cnc5c(N)ncnc54)O[C@@H]3CO)[C@@H](OP(=O)(S)OC[C@H]3O[C@@H](n4ccc5c(=O)[nH]c(N)nc54)[C@H](O)[C@@H]3OP(=O)(S)OC[C@H]3O[C@@H](n4ccc(N)nc4=O)[C@H](O)[C@@H]3OP(=O)(S)OC[C@H]3O[C@@H](n4ccc(=O)[nH]c4=O)[C@H](O)[C@@H]3OP(=O)(S)OC[C@H]3O[C@@H](n4ccc5c(=O)[nH]c(N)nc54)[C@H](O)[C@@H]3OP(=O)(S)OCC(O)COP(=O)(S)O[C@H]3[C@@H](O)[C@H](n4ccc5c(=O)[nH]c(N)nc54)O[C@@H]3COP(=O)(S)O[C@H]3[C@@H](O)[C@H](n4ccc(=O)[nH]c4=O)O[C@@H]3COP(=O)(S)O[C@H]3[C@@H](O)[C@H](n4ccc(N)nc4=O)O[C@@H]3COP(=O)(S)O[C@H]3[C@@H](O)[C@H](n4ccc5c(=O)[nH]c(N)nc54)O[C@@H]3COP(=O)(S)O[C@H]3[C@@H](O)[C@H](n4ccc(N)nc4=O)O[C@@H]3COP(=O)(S)O[C@H]3[C@@H](O)[C@H](n4cnc5c(N)ncnc54)O[C@@H]3COP(=O)(S)O[C@H]3[C@@H](O)[C@H](n4ccc5c(=O)[nH]c(N)nc54)O[C@@H]3COP(=O)(S)O[C@H]3[C@@H](O)[C@H](n4ccc(=O)[nH]c4=O)O[C@@H]3COP(=O)(S)O[C@H]3[C@@H](O)[C@H](n4ccc(=O)[nH]c4=O)O[C@@H]3COP(=O)(S)O[C@H]3[C@@H](O)[C@H](n4cnc5c(N)ncnc54)O[C@@H]3COP(=O)(S)O[C@H]3[C@@H](O)[C@H](n4cnc5c(N)ncnc54)O[C@@H]3CO)[C@H]2O)c(=O)n1 (stereo partly specified)

# — ChEMBL document CHEMBL1154352, “Toll-like receptor 7 selective synthetic oligoribonucleotide agonists: synthesis and structure-activity relationship studies” (J Med Chem, 2009)
